# Source: ChEMBL document CHEMBL3102784, “Salicylanilide diethyl phosphates: synthesis, antimicrobial activity and cytotoxicity” (Bioorg Med Chem, 2014)
# The source made the active and inactive calls. The rule behind the calls is not given here.
# Experiments:
# HepG2 = assay: Cytotoxicity against human HepG2 cells after 24 hrs by CellTiter assay; assay type: cell-based; settings: HepG2, 24 h
# How it was run: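 HepG2 cells (passage 27–33) in MEM with 10% FBS, L-glutamine and NEAA, seeded at 1×10^4 per well. Treated next day with compounds at 0.1–100 µM (or 0.1–25 µmol/L), triplicates, <1% DMSO, for 24 h at 37 °C, 5% CO2. MTS reagent added for 2 h, absorbance read at 490 nm. IC50 taken against untreated (100%) and 10% DMSO (0%) controls.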
# Mycobacterium avium [1] = assay: Antimycobacterial activity against isoniazid, rifampicin, ethambutol and ofloxacin-resistant Mycobacterium avium My 330/88 after 21 days; assay type: functional; settings: My 330/88, 504 h
# How it was run: (§1)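 Micromethod MIC in Šula's semisynthetic medium at 37 °C. Compounds added in DMSO at 1000 down to 0.032 µmol/L. Isoniazid standard in sterile water at 0.5–250 µmol/L. Inocula: H37Rv 10^3, M. avium 10^5, M. kansasii 10^4. Read at 14 and 21 d, plus 7 d for M. kansasii.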
# Trichosporon asahii [2] = assay: Antifungal activity against Trichosporon asahii 1188 after 48 hrs by broth microdilution method; assay type: functional; settings: Trichosporon asahii, 1188, 48 h
# How it was run: (§2)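 Broth microdilution in RPMI 1640 with glutamine, fluconazole as reference. For yeasts, MIC is ≥80% growth reduction (IC80) versus control. For filamentous fungi, the value is expressed as IC50. Readings at 24 and 48 h.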
# Candida albicans [3] = assay: Antifungal activity against Candida albicans ATCC 44859 after 24 hrs by broth microdilution method; assay type: functional; settings: ATCC 44859, 24 h; how it was run: as §2
# Pichia kudriavzevii [4] = assay: Antifungal activity against Candida krusei E28 after 48 hrs by broth microdilution method; assay type: functional; settings: E28, 48 h; how it was run: as §2
# Mycobacterium kansasii [5] = assay: Antimycobacterial activity against Mycobacterium kansasii My 235/80 after 7 days; assay type: functional; settings: My 235/80, 168 h; how it was run: as §1
# Mycobacterium kansasii [6] = assay: Antimycobacterial activity against Mycobacterium kansasii My 235/80 after 21 days; assay type: functional; settings: My 235/80, 504 h; how it was run: as §1
# Lichtheimia corymbifera [7] = assay: Antifungal activity against Absidia corymbifera 272 after 48 hrs by broth microdilution method; assay type: functional; settings: Lichtheimia corymbifera, 272, 48 h; how it was run: as §2
# Staphylococcus aureus [8] = assay: Antibacterial activity against methicillin-resistant Staphylococcus aureus H 5996/08 after 48 hrs by broth microdilution method; assay type: functional; settings: H 5996/08, 48 h
# How it was run: (§3)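 Broth microdilution in Mueller–Hinton broth, compounds dissolved in DMSO, tested over a dilution series from 500 downward. MIC taken as ≥95% growth reduction (IC95) versus drug-free control. Benzylpenicillin comparator. Readings at 24 and 48 h.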
# [9] = test system: Trichophyton mentagrophytes; assay: Antifungal activity against Trichophyton mentagrophytes 445 after 72 hrs by broth microdilution method; assay type: functional; settings: Trichophyton mentagrophytes, 445, 72 h
# How it was run: (§4)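 Filamentous dermatophyte tested by broth microdilution in RPMI 1640 with glutamine, fluconazole as reference. Value expressed as IC50 relative to growth control. Read at 72 and 120 h.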
# Pseudomonas aeruginosa = assay: Antibacterial activity against Pseudomonas aeruginosa CCM 1961 at 500 micromol/L after 24 to 48 hrs by broth microdilution method; assay type: functional, organism-based; how it was run: as §3
# Aspergillus fumigatus [10] = assay: Antifungal activity against Aspergillus fumigatus 231 after 48 hrs by broth microdilution method; assay type: functional; settings: Aspergillus fumigatus, 231, 48 h; how it was run: as §2
# Mycobacterium avium [11] = assay: Antimycobacterial activity against isoniazid, rifampicin, ethambutol and ofloxacin-resistant Mycobacterium avium My 330/88 after 14 days; assay type: functional; settings: My 330/88, 336 h; how it was run: as §1
# Staphylococcus aureus [12] = assay: Antibacterial activity against methicillin-resistant Staphylococcus aureus H 5996/08 after 24 hrs by broth microdilution method; assay type: functional; settings: H 5996/08, 24 h; how it was run: as §3
# Klebsiella pneumoniae [13] = assay: Antibacterial activity against ESBL-positive Klebsiella pneumoniae J 14368/08 at 500 micromol/L after 24 to 48 hrs by broth microdilution method; assay type: functional, organism-based; how it was run: as §3
# Mycobacterium kansasii [14] = assay: Antimycobacterial activity against Mycobacterium kansasii 6509/96 after 21 days; assay type: functional; settings: 6509/96, 504 h; how it was run: as §1
# Klebsiella pneumoniae [15] = assay: Antibacterial activity against Klebsiella pneumoniae D 11750/08 at 500 micromol/L after 24 to 48 hrs by broth microdilution method; assay type: functional, organism-based; how it was run: as §3
# Lichtheimia corymbifera [16] = assay: Antifungal activity against Absidia corymbifera 272 after 24 hrs by broth microdilution method; assay type: functional; settings: Lichtheimia corymbifera, 272, 24 h; how it was run: as §2
# [17] = test system: Staphylococcus epidermidis; assay: Antibacterial activity against Staphylococcus epidermidis H 6966/08 after 24 hrs by broth microdilution method; assay type: functional; settings: H 6966/08, 24 h; how it was run: as §3
# Enterococcus sp. = assay: Antibacterial activity against Enterococcus sp. J 14365/08 at 500 micromol/L after 24 to 48 hrs by broth microdilution method; assay type: functional, organism-based; how it was run: as §3
# Nakaseomyces glabratus = assay: Antifungal activity against Candida glabrata 20/I at 500 micromol/L after 24 to 48 hrs by broth microdilution method; assay type: functional, organism-based; how it was run: as §2
# Trichosporon asahii [18] = assay: Antifungal activity against Trichosporon asahii 1188 after 24 hrs by broth microdilution method; assay type: functional; settings: Trichosporon asahii, 1188, 24 h; how it was run: as §2
# Staphylococcus aureus [19] = assay: Antibacterial activity against Staphylococcus aureus CCM 4516/08 after 48 hrs by broth microdilution method; assay type: functional; settings: CCM 4516/08, 48 h; how it was run: as §3
# [20] = test system: Staphylococcus epidermidis; assay: Antibacterial activity against Staphylococcus epidermidis H 6966/08 after 48 hrs by broth microdilution method; assay type: functional; settings: H 6966/08, 48 h; how it was run: as §3
# Escherichia coli = assay: Antibacterial activity against Escherichia coli CCM 4517 at 500 micromol/L after 24 to 48 hrs by broth microdilution method; assay type: functional, organism-based; how it was run: as §3
# [21] = test system: Trichophyton mentagrophytes; assay: Antifungal activity against Trichophyton mentagrophytes 445 after 120 hrs by broth microdilution method; assay type: functional; settings: Trichophyton mentagrophytes, 445, 120 h; how it was run: as §4
# Aspergillus fumigatus [22] = assay: Antifungal activity against Aspergillus fumigatus 231 after 24 hrs by broth microdilution method; assay type: functional; settings: Aspergillus fumigatus, 231, 24 h; how it was run: as §2
# [23] = test system: Mycobacterium tuberculosis; assay: Antimycobacterial activity against Mycobacterium tuberculosis H37Rv My 331/88 after 21 days; assay type: functional; settings: H37Rv My 331/88, 504 h; how it was run: as §1
# Candida tropicalis = assay: Antifungal activity against Candida tropicalis 156 at 500 micromol/L after 24 to 48 hrs by broth microdilution method; assay type: functional, organism-based; how it was run: as §2
# [24] = test system: Mycobacterium tuberculosis; assay: Antimycobacterial activity against Mycobacterium tuberculosis H37Rv My 331/88 after 14 days; assay type: functional; settings: H37Rv My 331/88, 336 h; how it was run: as §1
# Staphylococcus aureus [25] = assay: Antibacterial activity against Staphylococcus aureus CCM 4516/08 after 24 hrs by broth microdilution method; assay type: functional; settings: CCM 4516/08, 24 h; how it was run: as §3
# Pichia kudriavzevii [26] = assay: Antifungal activity against Candida krusei E28 after 24 hrs by broth microdilution method; assay type: functional; settings: E28, 24 h; how it was run: as §2
# Mycobacterium kansasii [27] = assay: Antimycobacterial activity against Mycobacterium kansasii 6509/96 after 14 days; assay type: functional; settings: 6509/96, 336 h; how it was run: as §1
# Mycobacterium kansasii [28] = assay: Antimycobacterial activity against Mycobacterium kansasii My 235/80 after 14 days; assay type: functional; settings: My 235/80, 336 h; how it was run: as §1
# Candida albicans [29] = assay: Antifungal activity against Candida albicans ATCC 44859 after 48 hrs by broth microdilution method; assay type: functional; settings: ATCC 44859, 48 h; how it was run: as §2
# Mycobacterium kansasii [30] = assay: Antimycobacterial activity against Mycobacterium kansasii 6509/96 after 7 days; assay type: functional; settings: 6509/96, 168 h; how it was run: as §1
Compound,IC50 (HepG2),MIC (Mycobacterium avium [1]),MIC80 (Trichosporon asahii [2]),MIC80 (Candida albicans [3]),MIC80 (Pichia kudriavzevii [4]),MIC (Mycobacterium kansasii [5]),MIC (Mycobacterium kansasii [6]),MIC50 (Lichtheimia corymbifera [7]),MIC95 (Staphylococcus aureus [8]),MIC50 [9],Activity (Pseudomonas aeruginosa),MIC50 (Aspergillus fumigatus [10]),MIC (Mycobacterium avium [11]),MIC95 (Staphylococcus aureus [12]),Activity (Klebsiella pneumoniae [13]),MIC (Mycobacterium kansasii [14]),Activity (Klebsiella pneumoniae [15]),MIC50 (Lichtheimia corymbifera [16]),MIC95 [17],Activity (Enterococcus sp.),further results
CCOP(=O)(OCC)Oc1cc(Cl)ccc1C(=O)Nc1cccc(F)c1,11.2 µM,16 µM,> 500 µM,> 500 µM,> 500 µM,8 µM,16 µM,> 500 µM,250 µM,500 µM,inactive,> 500 µM,16 µM,250 µM,inactive,16 µM,inactive,> 500 µM,250 µM,inactive,Activity (Nakaseomyces glabratus): inactive; MIC80 (Trichosporon asahii [18]): > 500 µM; MIC95 (Staphylococcus aureus [19]): 250 µM; MIC95 [20]: 250 µM; Activity (Escherichia coli): inactive; MIC50 [21]: 500 µM; MIC50 (Aspergillus fumigatus [22]): > 500 µM; MIC [23]: 8 µM; Activity (Candida tropicalis): inactive; MIC [24]: 8 µM; MIC95 (Staphylococcus aureus [25]): 125 µM; MIC80 (Pichia kudriavzevii [26]): > 500 µM; MIC (Mycobacterium kansasii [27]): 16 µM; MIC (Mycobacterium kansasii [28]): 16 µM; MIC80 (Candida albicans [29]): > 500 µM; MIC (Mycobacterium kansasii [30]): 8 µM
CCOP(=O)(OCC)Oc1cc(Cl)ccc1C(=O)Nc1ccc(C(F)(F)F)cc1,2.51 µM,4 µM,> 500 µM,> 500 µM,> 500 µM,0.5 µM,1 µM,> 500 µM,62.5 µM,250 µM,inactive,> 500 µM,4 µM,62.5 µM,inactive,2 µM,inactive,> 500 µM,31.2 µM,inactive,Activity (Nakaseomyces glabratus): inactive; MIC80 (Trichosporon asahii [18]): > 500 µM; MIC95 (Staphylococcus aureus [19]): 31.2 µM; MIC95 [20]: 31.2 µM; Activity (Escherichia coli): inactive; MIC50 [21]: 250 µM; MIC50 (Aspergillus fumigatus [22]): > 500 µM; MIC [23]: 1 µM; Activity (Candida tropicalis): inactive; MIC [24]: 1 µM; MIC95 (Staphylococcus aureus [25]): 31.2 µM; MIC80 (Pichia kudriavzevii [26]): > 500 µM; MIC (Mycobacterium kansasii [27]): 2 µM; MIC (Mycobacterium kansasii [28]): 1 µM; MIC80 (Candida albicans [29]): > 500 µM; MIC (Mycobacterium kansasii [30]): 1 µM
CCOP(=O)(OCC)Oc1cc(Cl)ccc1C(=O)Nc1cccc(Cl)c1,9.57 µM,16 µM,> 500 µM,> 500 µM,> 500 µM,4 µM,8 µM,> 500 µM,500 µM,> 500 µM,inactive,> 500 µM,16 µM,500 µM,inactive,8 µM,inactive,> 500 µM,250 µM,inactive,Activity (Nakaseomyces glabratus): inactive; MIC80 (Trichosporon asahii [18]): > 500 µM; MIC95 (Staphylococcus aureus [19]): 500 µM; MIC95 [20]: 500 µM; Activity (Escherichia coli): inactive; MIC50 [21]: > 500 µM; MIC50 (Aspergillus fumigatus [22]): > 500 µM; MIC [23]: 8 µM; Activity (Candida tropicalis): inactive; MIC [24]: 4 µM; MIC95 (Staphylococcus aureus [25]): 500 µM; MIC80 (Pichia kudriavzevii [26]): > 500 µM; MIC (Mycobacterium kansasii [27]): 8 µM; MIC (Mycobacterium kansasii [28]): 8 µM; MIC80 (Candida albicans [29]): > 500 µM; MIC (Mycobacterium kansasii [30]): 8 µM
CCOP(=O)(OCC)Oc1cc(Cl)ccc1C(=O)Nc1ccc(Cl)c(Cl)c1,1.92 µM,16 µM,> 500 µM,> 500 µM,> 500 µM,2 µM,4 µM,> 500 µM,> 500 µM,7.81 µM,inactive,> 500 µM,16 µM,500 µM,inactive,4 µM,inactive,> 500 µM,250 µM,inactive,Activity (Nakaseomyces glabratus): inactive; MIC80 (Trichosporon asahii [18]): > 500 µM; MIC95 (Staphylococcus aureus [19]): > 500 µM; MIC95 [20]: > 500 µM; Activity (Escherichia coli): inactive; MIC50 [21]: 7.81 µM; MIC50 (Aspergillus fumigatus [22]): > 500 µM; MIC [23]: 4 µM; Activity (Candida tropicalis): inactive; MIC [24]: 4 µM; MIC95 (Staphylococcus aureus [25]): 500 µM; MIC80 (Pichia kudriavzevii [26]): > 500 µM; MIC (Mycobacterium kansasii [27]): 4 µM; MIC (Mycobacterium kansasii [28]): 4 µM; MIC80 (Candida albicans [29]): > 500 µM; MIC (Mycobacterium kansasii [30]): 4 µM
